≈ marks a conversion by molar mass, not a printed value.
Legend:
Assay type in all cases: functional
[1] = Minimum inhibitory activity towards Bacillus subtilis ATCC 33608
Procedure, shortened: (§1)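 Broth microdilution in Mueller-Hinton broth, inoculum 5 × 10^5 CFU/mL. MIC taken as the lowest antibiotic concentration preventing growth, judged by absence of turbidity after 24 h at 37 °C.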

Enterococcus faecalis = experiment: Minimum inhibitory activity towards Enterococcus faecalis ATCC 29212; procedure, shortened: as §1
Klebsiella pneumoniae = experiment: Minimum inhibitory activity towards Klebsiella pneumoniae ATCC 10031; procedure, shortened: as §1
Staphylococcus aureus = experiment: Minimum inhibitory activity towards Staphylococcus aureus ATCC 25923; procedure, shortened: as §1

CC(=O)OCC1=C(C(=O)O)N2C(=O)[C@@H](NC(=O)[C@@H](Cc3ccccc3)NNC(=O)OCc3ccccc3[N+](=O)[O-])C2SC1 (some centres undefined)
MIC [1]: 2 µg/mL (≈ 3.26 µM)
MIC (Enterococcus faecalis): > 32 µg/mL
MIC (Klebsiella pneumoniae): 32 µg/mL (≈ 52.2 µM)
MIC (Staphylococcus aureus): 1 µg/mL (≈ 1.63 µM)

From ChEMBL document CHEMBL1133169, “A light-inactivated antibiotic” (2000)
